In the library only some 1.8% were active in any assay of this set; here they are far more common.
MBD2 inh – MBD2-methylated oligo binding inhibition. TR-FRET, MBD2 binding to methylated oligonucleotide. inhibition, % at 4.4 µM. AID 686964. Q9UBB5. 370,000 tested, 0.31% active; in the data active = inhibition above about 13%
HCV core dimer – blocks dimerization of HCV core protein. 300,000 tested, 0.33% active. inhibition, % at 5 µM. TR-FRET GST/Flag-core106 dimerization, 1536-well. AID 1899;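 active = inhibition above the mean of all tested compounds plus 3 SD, set per screening campaign, cut at about 45% in these data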
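System: GST/Flag-tagged HCV core106 proteins. Incubation: compound-protein-antibody incubation 4 h at 22.5 °C. Technique: HTRF with 340 nm excitation, 617/671 nm emission. Medium: KF-containing HEPES buffer, pH 7.45, DTT, CHAPS, BSA. Read-out: inhibition (%) from 671 over 617 nm ratio. Also added: Eu(K)-anti-GST 90 ng/mL plus XL665-anti-Flag 1 µg/mL.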
UHRF1 MBD2 ctr – UHRF1 methyl-DNA binding inhibition; AID 687016; UHRF1 binding to methylated oligo, TR-FRET; 370,000 tested, 0.75% active; Q96T88; inhibition, % at 4.4 µM; in the data active = inhibition above about 21%;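 also: UHRF1 SRA domain binding a hemimethylated CpG hairpin DNA probe; 0% = median of test compound wells and 100% = reference inhibitor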
TDP2 absorb – blocks human TDP2 phosphodiesterase activity; recombinant TDP2, T5PNP hydrolysis, p-nitrophenol absorbance 415 nm; inhibition, % at 12.8 µM; 370,000 tested, 0.34% active; O95551;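 active = inhibition above the mean of all tested compounds plus 3 SD, set per campaign, cut at about 25% in these data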;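 also: 0% = DMSO with enzyme and 100% = buffer with substrate but no TDP2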
Target sequence (O95551 whole entry, looked up): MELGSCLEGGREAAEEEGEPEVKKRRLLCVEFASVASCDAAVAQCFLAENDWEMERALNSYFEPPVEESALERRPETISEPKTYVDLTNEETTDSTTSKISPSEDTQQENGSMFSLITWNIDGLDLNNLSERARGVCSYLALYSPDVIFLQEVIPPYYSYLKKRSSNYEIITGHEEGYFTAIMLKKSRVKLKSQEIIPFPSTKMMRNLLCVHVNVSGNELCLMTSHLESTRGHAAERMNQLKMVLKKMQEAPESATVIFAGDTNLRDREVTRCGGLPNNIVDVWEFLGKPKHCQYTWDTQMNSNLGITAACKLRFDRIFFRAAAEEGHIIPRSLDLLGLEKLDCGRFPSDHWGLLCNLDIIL
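Incubation: 2 h at 37 °C; Test system: recombinant human TDP2; Quantity: enzyme 120 nM; Read-out basis: percent inhibition; Medium: 50 mM Tris-HCl pH 7.5 with Mg2+, KCl, DTT, BSA; Repeats: single replicate; Compound: 12.8 µM single point, 1% DMSO; Signal: epi absorbance; Reagent: 5 mM T5PNP chromogenic substrate; Benchmarks: no-enzyme high, DMSO-plus-enzyme low.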
LEDGF integ inh – blocks HIV-1 LEDGF/p75-dependent DNA integration; AID 743269; inhibition, % at 3.7 µM; 370,000 tested, 0.64% active; TR-FRET IN-LEDGF/p75 DNA integration, Eu/Cy5;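 active = inhibition above the screen-wide mean plus 3 SD, cut at about 13% in these data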;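 also: signal is the Cy5 over europium emission ratio at 671 and 618 nm; 0% = plate median of compound wells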
TDP2 inh conf – confirmation of human TDP2 inhibitors; inhibition, % at 12.8 µM; 1,100 tested, 22% active; recombinant human TDP2, absorbance read-out; shares compounds with TDP2 absorb; in the data active = inhibition above about 25%;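 also: 0% = vehicle with enzyme and 100% = no enzyme buffer only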
IN multimer act – counter-screen for LEDGF/p75 integration inhibitors: HIV-1 integrase multimerization activators; shares compounds with LEDGF integ inh; TR-FRET HIV-1 integrase multimerization, biochemical; activation, % at 7.7 µM; 2,000 tested, 17% active; AID 1053131; in the data active = activation above about 8.9%
TRFRET interf – optically interferes with TR-FRET readout in LEDGF counter-screen. shares compounds with LEDGF integ inh. 2,000 tested, under 10 active. AID 1053135. TR-FRET optical interference counterscreen, HIV-1 IN multimerization. inhibition, % at 7.7 µM;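 active = inhibition above the mean over all tested compounds plus 3 SD, which no compound reached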;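 also: 0% = integrase with antibodies and DMSO and 100% = antibodies without integrase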
IN-LEDGF confirm – confirmation of HIV-1 LEDGF/p75-dependent integration inhibitors | shares compounds with LEDGF integ inh | TR-FRET LEDGF/p75-dependent HIV-1 integration, biochemical | inhibition, % at 3.7 µM | 2,000 tested, 36% active | AID 1053136; in the data active = inhibition above about 14%
Starred values were filed as active, the others as inactive.

`O=[N+]([O-])c1cc([N+](=O)[O-])c2nonc2c1Nc1ccc(O)cc1` gave MBD2 inh -13, HCV core dimer -8, UHRF1 MBD2 ctr -3, TDP2 absorb 25*, LEDGF integ inh 15*, TDP2 inh conf 7, IN multimer act 6, TRFRET interf -20 and IN-LEDGF confirm 3.
For O=C1C=C(Nc2cccnc2)c2ccccc2C1=O the results were MBD2 inh -26, UHRF1 MBD2 ctr 1, TDP2 absorb 72*, LEDGF integ inh 29*, TDP2 inh conf 59*, IN multimer act 4, TRFRET interf -14 and IN-LEDGF confirm 55*.
Screening Cn1c(=O)c2[nH]c(SCC(=O)N3CCN(c4cccc(C(F)(F)F)c4)CC3)nc2n(C)c1=O returned MBD2 inh 0, UHRF1 MBD2 ctr 0, TDP2 absorb 10 and LEDGF integ inh 0.
For Cc1ccc(C(=O)OCc2nc3ccsc3c(=O)[nH]2)o1 the results were MBD2 inh 0, HCV core dimer 0, UHRF1 MBD2 ctr 0, TDP2 absorb 9 and LEDGF integ inh -3.
COc1cccc(-c2cc(=O)[nH][nH]2)c1 was read as MBD2 inh 0, HCV core dimer 5, UHRF1 MBD2 ctr 7, TDP2 absorb 77*, LEDGF integ inh 21*, TDP2 inh conf 0, IN multimer act 4, TRFRET interf -21 and IN-LEDGF confirm 8.
Cc1ccc(/C=N/Nc2nncn2N)cc1 was read as MBD2 inh -2, HCV core dimer 8, UHRF1 MBD2 ctr 11, TDP2 absorb 78*, LEDGF integ inh 65*, TDP2 inh conf 2, IN multimer act -3, TRFRET interf 11 and IN-LEDGF confirm 4.
Screening CC(/C=C1\SC(=S)N(NC(=O)c2ccncc2)C1=O)=C\c1ccccc1 returned MBD2 inh -5, HCV core dimer 2, UHRF1 MBD2 ctr -2, TDP2 absorb -5 and LEDGF integ inh -2.
`CC(C)N1Cc2nnn(Cc3ccccc3)c2-c2ccccc2S1(=O)=O` gave MBD2 inh -1, UHRF1 MBD2 ctr 0, TDP2 absorb -10 and LEDGF integ inh 1.
Screening COc1cc(C(=S)N2CCOCC2)ccc1OC(=O)c1ccc(Br)cc1 returned MBD2 inh 2, UHRF1 MBD2 ctr -1, TDP2 absorb -7 and LEDGF integ inh -2.
`COc1ccc(Cl)cc1NC(=O)NNC(=O)c1ccccn1` gave MBD2 inh -2, UHRF1 MBD2 ctr 2, TDP2 absorb -6 and LEDGF integ inh 2.
For O=C(Nc1ccc2c(c1)Cc1ccccc1-2)NC1CCCCN(Cc2cccc(Cl)c2)C1=O (configuration not stated) the results were MBD2 inh 1, UHRF1 MBD2 ctr -1, TDP2 absorb 5 and LEDGF integ inh 4.
`Cc1ccc2oc(-c3ccccc3)nc2c1` gave MBD2 inh -5, HCV core dimer -4, UHRF1 MBD2 ctr -2, TDP2 absorb 4 and LEDGF integ inh 0.
`CC(=O)c1ccc(NC(=S)Nc2ccc(N3CCOCC3)cc2)cc1` gave MBD2 inh -3, HCV core dimer -1, UHRF1 MBD2 ctr 2, TDP2 absorb 28*, LEDGF integ inh 15*, TDP2 inh conf 8, IN multimer act 0, TRFRET interf 1 and IN-LEDGF confirm 2.
`Clc1ccccc1N=Nc1ccccn1` gave MBD2 inh -1, UHRF1 MBD2 ctr 5, TDP2 absorb 42*, LEDGF integ inh 25*, TDP2 inh conf 27*, IN multimer act 1, TRFRET interf -4 and IN-LEDGF confirm 16*.
For O=C(Nc1c(-c2ccc3c(c2)OCO3)[nH][nH]c1=O)c1cccc(C(F)(F)F)c1 the results were MBD2 inh 2, UHRF1 MBD2 ctr 14, TDP2 absorb 55*, LEDGF integ inh 20*, TDP2 inh conf 9, IN multimer act 2, TRFRET interf -11 and IN-LEDGF confirm -3.
`CC(Nc1cccc2ccccc12)C(=O)N/N=C/c1ccccn1` (configuration not stated) gave MBD2 inh -4, HCV core dimer -3, UHRF1 MBD2 ctr 4, TDP2 absorb 26*, LEDGF integ inh 23*, TDP2 inh conf 4, IN multimer act 3, TRFRET interf -15 and IN-LEDGF confirm -4.
`Cc1ccc(CNC(=O)C(OC(=O)c2ccco2)C(C)C)cc1` (configuration not stated) gave MBD2 inh 6, HCV core dimer 1, UHRF1 MBD2 ctr -2, TDP2 absorb 0 and LEDGF integ inh -2.
Nn1cnnc1N/N=C/c1ccccc1C(F)(F)F was read as MBD2 inh -1, HCV core dimer -3, UHRF1 MBD2 ctr 7, TDP2 absorb 51*, LEDGF integ inh 47*, TDP2 inh conf -2, IN multimer act 2, TRFRET interf -7 and IN-LEDGF confirm -6.
`CN1c2ccccc2C(C)(C)C12C=Nc1c(cc(N3CCOCC3)c3ccccc13)O2` (configuration not stated) gave MBD2 inh -7, UHRF1 MBD2 ctr 8, TDP2 absorb 53*, LEDGF integ inh 14*, TDP2 inh conf 12, IN multimer act 2, TRFRET interf -6 and IN-LEDGF confirm -1.
N#Cc1cc2ccc(N3CCOCC3)cc2cc1C#N was read as MBD2 inh -7, HCV core dimer -8, UHRF1 MBD2 ctr -1, TDP2 absorb 69*, LEDGF integ inh 31*, TDP2 inh conf 6, IN multimer act 4, TRFRET interf -15 and IN-LEDGF confirm 4.
COc1ccc(C(=O)NCC2CCN(C(=O)C(=O)c3cc4ccccc4o3)CC2)cc1 was read as MBD2 inh -3, UHRF1 MBD2 ctr -1, TDP2 absorb 4 and LEDGF integ inh 0.
For CCOc1cc(/C=C2/C(=O)N(c3ccccc3)N=C2C)ccc1OC(=O)c1ccco1 the results were MBD2 inh 10, HCV core dimer 1, UHRF1 MBD2 ctr 18, TDP2 absorb 77*, LEDGF integ inh 25*, TDP2 inh conf 29*, IN multimer act 1, TRFRET interf -5 and IN-LEDGF confirm 7.
For CCN1C(=O)[C@@H]2[C@@H]3CN(S(=O)(=O)c4ccc(C)cc4)[C@@H](c4ccccc4)[C@@H]3C(=O)C[C@@H]2C1=O the results were MBD2 inh -2, UHRF1 MBD2 ctr -4, TDP2 absorb 3 and LEDGF integ inh 0.
`CCOC(=O)c1c2c(n(Cc3ccccc3)c1C)C(=O)C(=O)c1ccccc1-2` gave MBD2 inh -9, UHRF1 MBD2 ctr 2, TDP2 absorb 51*, LEDGF integ inh 17*, TDP2 inh conf 73*, IN multimer act 3, TRFRET interf -9 and IN-LEDGF confirm 72*.

Screening results as filed in PubChem.
